Source: ChEMBL document CHEMBL4020752, “Synthesis and biological activity of new phthalimides as potential anti-inflammatory agents” (Bioorg Med Chem, 2017)
Values after ≈ are worked out from the molar mass of the structure shown. Active and inactive are the calls of the source. No cut-off for these calls is given here.

Experiments:
RAW264.7 [1] = experiment: Anti-inflammatory activity in mouse RAW264.7 cells assessed as inhibition of LPS-induced NO production by measuring remaining NO level at 20 ug/ml after 22 hrs by Griess assay relative to control; assay type: functional
How it was run: (§1)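 RAW 264.7 cells seeded at 2×10^5/well, grown 24 h at 37 °C in 5% CO2, washed twice with PBS, given fresh medium, then exposed to LPS 1 µg/mL with or without test compound for 22 h. Nitrite in the medium read by Griess reagent at 540 nm against a sodium nitrite standard curve. IC50 obtained by nonlinear regression of % inhibition vs concentration. Means ± SD of three independent experiments.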

RAW264.7 [2] = experiment: Anti-inflammatory activity in mouse RAW264.7 cells assessed as inhibition of LPS-induced NO production by measuring […] level at 20 ug/ml after 22 hrs by Griess assay (reference value: 25.31 uM); assay type: functional; how it was run: as §1
[3] = Cytotoxicity against mouse RAW264.7 cells assessed as survival at 40 ug/ml after 22 hrs by MTT assay relative to control; assay type: cell-based; settings: read-out: Survival
How it was run: (§2)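 RAW 264.7 cells were grown in DMEM with 10% heat-inactivated FBS at 37 °C and 5% CO₂, then plated at 2×10^5 per well for 24 h. After washing, cells received 1 µg/mL LPS with or without compound (up to 40 µg/mL) for 22 h. After the Griess read, MTT (final 500 µg/mL) was added for 3 h at 37 °C. Formazan was dissolved in DMSO and read at 570 nm, giving % survival versus control.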

RAW264.7 [4] = experiment: Downregulation of LPS-stimulated IL-1beta mRNA expression level in mouse RAW264.7 cells preincubated for 30 mins followed by LPS stimulation for 4 hrs by RT-PCR method; assay type: functional, cell-based
How it was run: (§3)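 Cells pretreated with compound for 30 min, then stimulated with LPS 1 µg/mL for 4 h. Total RNA extracted and cytokine mRNA measured by real-time PCR. Means ± SD of triplicate tests.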

RAW264.7 [5] = experiment: Downregulation of LPS-stimulated iNOS mRNA expression level in mouse RAW264.7 cells preincubated for 30 mins followed by LPS stimulation for 4 hrs by RT-PCR method; assay type: functional, cell-based
[6] = Cytotoxicity against mouse RAW264.7 cells assessed as survival up to 20 ug/ml after 22 hrs by MTT assay relative to control; assay type: cell-based; settings: read-out: Survival; how it was run: as §2
[7] = target: T1, Interferon regulatory factor 3 (Mus musculus) (UniProt P70671); experiment: Inhibition of LPS-stimulated IRF-3 phosphorylation at Ser-396 residue in mouse RAW264.7 cells up to 20 ug/ml preincubated for 30 mins followed by LPS stimulation for 30 mins by Western blot analysis; assay type: cell-based
T1 sequence (whole entry): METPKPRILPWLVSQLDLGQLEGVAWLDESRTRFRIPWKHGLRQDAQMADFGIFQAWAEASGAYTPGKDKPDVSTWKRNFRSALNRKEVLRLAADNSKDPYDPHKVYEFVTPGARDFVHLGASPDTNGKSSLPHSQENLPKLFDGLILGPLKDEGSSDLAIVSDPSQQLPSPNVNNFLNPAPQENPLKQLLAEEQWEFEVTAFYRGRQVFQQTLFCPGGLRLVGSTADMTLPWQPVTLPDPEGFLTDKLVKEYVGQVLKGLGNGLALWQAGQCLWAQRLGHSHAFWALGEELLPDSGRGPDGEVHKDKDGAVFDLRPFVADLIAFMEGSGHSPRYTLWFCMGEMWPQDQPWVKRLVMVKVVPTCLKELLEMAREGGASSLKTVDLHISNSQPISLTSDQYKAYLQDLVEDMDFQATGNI
How it was run: (§4)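 Pretreatment with a range of compound concentrations for 30 min, then LPS 1 µg/mL for 30 min. IκBα, phospho-protein and related protein levels analysed by western blot.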

RAW264.7 [8] = experiment: Downregulation of LPS-stimulated iNOS protein expression level in mouse RAW264.7 cells preincubated for 30 mins followed by LPS stimulation for 16 hrs by Western blot analysis; assay type: functional, cell-based
How it was run: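 Cells pretreated with a range of compound concentrations for 30 min, then stimulated with LPS 1 µg/mL for 16 h. iNOS protein analysed by western blot.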

RAW264.7 [9] = experiment: Upregulation of HO-1 protein level in LPS-stimulated mouse RAW264.7 cells at 20 ug/ml preincubated for 30 mins followed by LPS stimulation for 16 hrs by Western blot method; assay type: functional, cell-based
How it was run: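 RAW 264.7 cells pretreated with compound for 30 min, then stimulated with LPS 1 µg/mL for 16 h. HO-1 protein measured by western blotting.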

Mus musculus [10] = species: Mus musculus; experiment: Inhibition of IkB kinase in LPS-stimulated mouse RAW264.7 cells assessed as reduction in IkB-alpha phosphorylation up to 20 ug/ml preincubated with cells followed by LPS stimulation for 30 mins by Western blot analysis; how it was run: as §4
RAW264.7 [11] = experiment: Downregulation of IFN-beta mRNA level in LPS-stimulated mouse RAW264.7 cells up to 20 ug/ml preincubated with cells followed by LPS stimulation for 4 hrs by RT-PCR method; assay type: functional, cell-based; how it was run: as §3
RAW264.7 [12] = experiment: Downregulation of IkB-alpha level in LPS-stimulated mouse RAW264.7 cells up to 20 ug/ml preincubated with cells followed by LPS stimulation for 30 mins by Western blot analysis; assay type: functional, cell-based; how it was run: as §4
Mus musculus [13] = species: Mus musculus; experiment: Inhibition of NF-kB transcriptional activity in LPS-stimulated mouse RAW264.7 cells up to 20 ug/ml preincubated for 2 hrs followed by LPS stimulation for 16 hrs by SEAP reporter gene assay
How it was run: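 RAW-SEAP cells cultured 24 h, pretreated with compound for 2 h, then given LPS 1 µg/mL for 16 h. Supernatants heated at 65 °C for 5 min and reacted with buffer (2 M diethanolamine, 1 mM MgCl2, 500 µM MUP) in the dark at 37 °C for 1 h. Fluorescence read at ex 360/em 449 nm, normalized to protein, expressed relative to vehicle control without LPS.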

RAW264.7 [14] = experiment: Downregulation of IKKbeta level in LPS-stimulated mouse RAW264.7 cells up to 20 ug/ml preincubated with cells followed by LPS stimulation for 16 hrs by Western blot analysis; assay type: functional, cell-based
How it was run: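 RAW 264.7 cells pretreated with a range of compound concentrations, then stimulated with LPS 1 µg/mL for 16 h. IKK protein analysed by western blotting.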

RAW264.7 [15] = experiment: Downregulation of LPS-stimulated IL-1beta protein expression level in mouse RAW264.7 cells up to 20 ug/ml preincubated for 30 mins followed by LPS stimulation for 4 hrs by Western blot analysis; assay type: functional, cell-based
How it was run: (§5)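 RAW 264.7 cells pretreated with a range of compound concentrations for 30 min, then stimulated with LPS 1 µg/mL for 4 h. Total protein extracted and cytokine levels analysed by western blotting.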

RAW264.7 [16] = experiment: Anti-inflammatory activity in mouse RAW264.7 cells assessed as inhibition of LPS-induced NO production after 22 hrs by Griess assay; assay type: functional, cell-based; how it was run: as §1
RAW264.7 [17] = experiment: Downregulation of LPS-stimulated TNF-alpha protein expression level in mouse RAW264.7 cells up to 20 ug/ml preincubated for 30 mins followed by LPS stimulation for 4 hrs by Western blot analysis; assay type: functional, cell-based; how it was run: as §5
RAW264.7 [18] = experiment: Anti-inflammatory activity in mouse RAW264.7 cells assessed as inhibition of LPS-induced NO production by measuring […] level at 50 uM after 22 hrs by Griess assay (reference value: 25.31 uM); assay type: functional; how it was run: as §1
RAW264.7 [19] = experiment: Anti-inflammatory activity in mouse RAW264.7 cells assessed as inhibition of LPS-induced NO production at 50 uM after 22 hrs by Griess assay relative to control; assay type: functional; settings: RAW264.7, 22 h; how it was run: as §1
RAW264.7 [20] = experiment: Anti-inflammatory activity in mouse RAW264.7 cells assessed as inhibition of LPS-induced NO production by measuring remaining NO level at 50 uM after 22 hrs by Griess assay relative to control; assay type: functional; how it was run: as §1

SMILES	Activity (RAW264.7 [1])	Activity (RAW264.7 [2])	also measured
CCCCCN1C(=O)c2cc(OC)cc(OC)c2C1=O	74.8%	18.6 µM	–
COc1cc(OC)c2c(c1)C(=O)N(CCOC(C)=O)C2=O	97.1%	24.13 µM	–
O=C1c2cc(O)cc(O)c2C(=O)N1Cc1ccc(Br)cc1	32.4%	8.04 µM	–
CCCN1C(=O)c2cc(OC)cc(OC)c2C1=O	93.5%	23.24 µM	–
O=C1c2cc(O)cc(O)c2C(=O)N1Cc1ccccc1F	47.3%	11.76 µM	–
CCCN1C(=O)c2cc(O)cc(O)c2C1=O	83.3%	20.71 µM	–
CCCCCCN1C(=O)c2cc(O)cc(O)c2C1=O	8%	1.98 µM	–
CCCCCN1C(=O)c2cc(O)cc(O)c2C1=O	45.5%	11.3 µM	–
COc1cc(OC)c2c(c1)C(=O)N(Cc1cccc(F)c1)C2=O	75.1%	18.65 µM	–
CCC(=O)OCCN1C(=O)c2cc(OC)cc(OC)c2C1=O	101.9%	25.31 µM	–
COc1cc(OC)c2c(c1)C(=O)N(Cc1cccc(C)c1)C2=O	74.2%	18.43 µM	–
O=C1c2cc(O)cc(O)c2C(=O)N1Cc1cccc(F)c1	42.1%	10.46 µM	–
COc1cc(OC)c2c(c1)C(=O)N(CCO)C2=O	99.8%	24.8 µM	–
COc1cc(OC)c2c(c1)C(=O)N(Cc1ccccc1F)C2=O	75.9%	18.87 µM	–
CCN1C(=O)c2cc(O)cc(O)c2C1=O	85%	21.12 µM	–
CCN1C(=O)c2cc(OC)cc(OC)c2C1=O	43.5%	10.81 µM	–

SMILES	Activity (RAW264.7 [1])	Activity (RAW264.7 [2])	also measured
CCCCCCCN1C(=O)c2cc(O)cc(O)c2C1=O	2.9%	0.72 µM	viability at 22 h, 40 ug/ml [3]: 17%; Activity (RAW264.7 [4]): Dose-dependent effect; Activity (RAW264.7 [5]): Dose-dependent effect; viability at 22 h [6]: > 95%; inhibition [7]: Active; Activity (RAW264.7 [8]): Dose-dependent effect; Activity (RAW264.7 [9]): Active; inhibition (Mus musculus [10]): Active; Activity (RAW264.7 [11]): Active; Activity (RAW264.7 [12]): Active; inhibition (Mus musculus [13]): Active; Activity (RAW264.7 [14]): Active; Activity (RAW264.7 [15]): Active; inhibition (RAW264.7 [16]): Dose-dependent effect; IC50 (RAW264.7 [16]; RAW264.7, 22 h): 8.7 µg/mL (≈ 31.4 µM); Activity (RAW264.7 [17]): Active
CCCCN1C(=O)c2cc(OC)cc(OC)c2C1=O	79.3%	19.7 µM	–
CC1CCN=C(N)S1.Cl (centres undefined)	–	–	Activity (RAW264.7 [18]): 0.5 µM; inhibition at 50 µM (RAW264.7 [19]): 98%; Activity (RAW264.7 [20]): 2%
CC(C)N1C(=O)c2cc(O)cc(O)c2C1=O	82.4%	20.47 µM	–
Cc1cccc(CN2C(=O)c3cc(O)cc(O)c3C2=O)c1	41.7%	10.36 µM	–
COc1cc(OC)c2c(c1)C(=O)N(CC(C)C)C2=O	86.3%	21.45 µM	–
COc1cc(OC)c2c(c1)C(=O)N(CCOC(=O)CCl)C2=O	48.9%	12.14 µM	–
CCCCCCCN1C(=O)c2cc(OC)cc(OC)c2C1=O	84.5%	20.99 µM	–
COc1cc(OC)c2c(c1)C(=O)N(C(C)C)C2=O	97.9%	24.34 µM	–
CC(C)CN1C(=O)c2cc(O)cc(O)c2C1=O	84.8%	21.07 µM	–
COc1cc(OC)c2c(c1)C(=O)N(Cc1ccccc1Br)C2=O	83.7%	20.79 µM	–
COc1cc(OC)c2c(c1)C(=O)N(Cc1ccc(Br)cc1)C2=O	81.1%	20.16 µM	–
CCCCN1C(=O)c2cc(O)cc(O)c2C1=O	73.4%	18.24 µM	–
O=C1c2cc(O)cc(O)c2C(=O)N1Cc1ccccc1Br	38.8%	9.65 µM	–
CCCCCCN1C(=O)c2cc(OC)cc(OC)c2C1=O	92.6%	23.01 µM	–
